# Source: PubChem
# MrgX1 allo act: human MrgX1 positive allosteric modulation, primary screen. Q96LB2. AID 588675. B-score at 10 µM. MrgX1-HEK293, Fluo-4 calcium flux, FDSS; hits give high values. 0.63% of 310,000 active;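 active = plate-corrected calcium response at least 3 library SD above typical, normal starting fluorescence, not activating the receptor alone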;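 note: compound read alongside a low EC10 to EC30 dose of BAM8-22 agonist; peak minus trough fluorescence over baseline measured at the second addition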
# Target sequence (Q96LB2 whole entry, looked up): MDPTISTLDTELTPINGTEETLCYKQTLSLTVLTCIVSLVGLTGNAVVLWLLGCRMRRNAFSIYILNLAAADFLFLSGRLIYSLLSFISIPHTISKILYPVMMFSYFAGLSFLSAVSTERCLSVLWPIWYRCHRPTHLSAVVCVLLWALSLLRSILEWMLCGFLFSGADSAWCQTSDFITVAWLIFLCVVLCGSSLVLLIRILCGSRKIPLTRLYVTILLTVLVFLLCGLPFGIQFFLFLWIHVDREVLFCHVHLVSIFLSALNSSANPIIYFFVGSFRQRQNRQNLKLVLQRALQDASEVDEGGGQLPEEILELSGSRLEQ
# Cl transport mod: modulates chloride dependent transport by human KCC2; KCC2 cells, thallium flux FluoZin-2 fluorescence; 2.2% of 190,000 active; Q9H2X9; B-score of Tl+ flux slope (higher = more flux/activation; lower = inhibition) at 10 µM; AID 1456;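 active = thallium flux slope and its plate-corrected score both differing from the plate sample mean at a set confidence after two filtering rounds, in either direction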;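 note: slope of fluorescence scaled to starting intensity during 10 to 20 s after thallium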
# RGS4 act: potentiators or activators of RGS4; HEK293 M3R/inducible RGS4, carbachol calcium flux Fluo4; hits give low values; B-score at 10 µM; 0.92% of 310,000 active; AID 463111;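 active = B-score of the integrated calcium signal more than 4 SD below the library mean, with starting fluorescence not abnormally high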;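 note: negative B-score means reduced calcium response which marks RGS4 activation or potentiation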
#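 System: HEK293 FlpIn-TREx cells, stable M3R, doxycycline-inducible RGS4. Timing: overnight RGS4 induction, 30 min dye load 37 °C, 20 min compound RT. Also added: carbachol, ECmax concentration. Measured by: Fluo4 fluorescence kinetic imaging of calcium. Evaluation: integrated calcium ratio converted to B score.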
# MrgX1 antag: human MrgX1 receptor antagonism, primary screen; Q96LB2; MRGX1-HEK293 calcium flux, Fluo-4, BAM8-22 antagonism; hits give low values; B-score at 10 µM; 1.3% of 310,000 active;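 active = calcium-response B-score plate-corrected more than 3 library SD below zero, starting fluorescence within 5 deviations, no agonist response on first addition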;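 note: peak minus trough fluorescence over baseline after final BAM8-22 challenge near maximal dose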
# MrgX1 ag: activates human MrgX1 receptor signaling | Q96LB2 | MrgX1-HEK293 cells, Fluo-4 calcium fluorescence, agonist mode; hits give high values | B-score at 10 µM | 0.44% of 310,000 active | AID 588627;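 active = calcium response B-score plate-corrected fluorescence ratio at least 3 library SD, with starting fluorescence B-score inside 5 SD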
#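 Material: MrgX1-expressing HEK293 cells / Dosing: compound as first of three additions / Incubation: overnight seeding, then 1 h dark dye loading / Signal: Fluo-4 NW calcium fluorescence / Evaluation: B-scored fluorescence response ratio / Benchmarks: positive and negative control wells on each plate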
# RGS4 inh: human RGS4 inhibition. P49798. HEK293 M3R/RGS4 inducible, Fluo-4 calcium flux; hits give high values; triggered by carbachol at its EC20. B-score at 10 µM. 0.45% of 310,000 active. AID 463165;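 active = B-score, a plate-corrected calcium signal, over three deviations above library mean, with baseline fluorescence within five deviations of library mean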;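 note: RGS4 expression induced by doxycycline in cells with stable M3 receptor; B-score is computed from the integrated fluorescence ratio over baseline after carbachol; higher B-score means a larger calcium signal and so more RGS4 inhibition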
# Target sequence (P49798 whole entry, looked up): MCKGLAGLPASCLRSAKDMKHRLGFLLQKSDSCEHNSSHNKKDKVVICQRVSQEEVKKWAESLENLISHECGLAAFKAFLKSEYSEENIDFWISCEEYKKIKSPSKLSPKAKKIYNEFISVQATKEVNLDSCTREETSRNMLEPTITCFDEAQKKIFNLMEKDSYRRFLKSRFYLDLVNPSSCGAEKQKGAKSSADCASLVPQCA
# KCC2 secondary: KCC2 (human) modulation, secondary assay; normalised thallium flux (F/F0 slope) at 10 µM; shares compounds with Cl transport mod; HEK293-KCC2, thallium flux, FluoZin2 fluorescence; hits give high values; 15% of 3,700 active;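 active = thallium flux slope above the same plate's solvent-only control mean plus 3 SD; inconclusive = the two replicate wells disagree; inactive = no significant difference from solvent-only control wells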
# KCC2 bumet counter: bumetanide-insensitive thallium flux in KCC2 cells with ouabain, counter-screen; 49% of 3,700 active; HEK293-KCC2 + bumetanide/ouabain, thallium flux FluoZin2; hits give high values; normalized thallium flux at 10 µM; shares compounds with Cl transport mod;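 active = thallium entry rate above the same plate's blocked-transporter control wells by more than 3 SD; inconclusive = the two repeat wells disagree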;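 note: raw slope of fluorescence over initial fluorescence between 10 and 20 s after thallium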
# KCC2 secondary2: KCC2 (human) modulation, second secondary assay. shares compounds with Cl transport mod. normalized thallium flux at 10 µM. 23% of 3,700 active. HEK293-KCC2, thallium flux FluoZin2 fluorescence; actives lie on both sides; F/F0 rise rate, 10–20 s post-thallium. AID 1715;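 active = thallium flux slope more than 3 SD above or below the plate's solvent-only control mean, mostly below; inconclusive = the two repeat wells disagreed; inactive = no significant shift from solvent-only controls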;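 note: raw slope with 0.1% DMSO as baseline and bumetanide as block control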
# HEK293 Tl flux: parental HEK flux effect, counter-screen. shares compounds with Cl transport mod. HEK293 parental cells, thallium flux FluoZin2, ouabain; baseline-ratio fluorescence slope, 10–20 s after thallium. thallium flux rate (normalised fluorescence) at 10 µM. 46% of 3,700 active. AID 1716;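 active = thallium flux rate significantly above the same plate's solvent-only control wells, beyond their mean plus 3 SD; inconclusive = the two replicate wells gave conflicting results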
# KCC2 ouabain: KCC2 (human) modulation, ouabain retest; shares compounds with Cl transport mod; HEK293-KCC2, thallium flux FluoZin2 fluorescence; bidirectional: low = inhibitor, high = activator; raw Tl+ flux slope (below DMSO = inhibition, above = activation) at 10 µM; 48% of 3,700 active;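 active = thallium flux slope beyond 3 SD from same-plate DMSO control mean in most replicates, usually higher, sometimes lower; inconclusive = repeat tests gave conflicting results; inactive = no significant difference from controls in most replicates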;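 note: slope of initial-normalized fluorescence between seconds 10 and 20 after thallium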
# HEK293 Tl flux2: acts in parental HEK cells, second KCC2 counter-screen; shares compounds with Cl transport mod; HEK293 parental, thallium flux FluoZin-2 fluorescence slope; thallium flux slope at 10 µM; 33% of 3,700 active; AID 1718;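 active = thallium flux slope above the same plate's solvent-control mean plus 3 SD in both duplicate wells; inconclusive = duplicate wells that disagreed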;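 note: run without ouabain in cells lacking the KCC2 cotransporter; slope of fluorescence scaled to its starting value between 10 and 20 s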
# Active calls of the source: *; i = inactive; u = inconclusive; x = no result shown. Compounds with a hit are over-represented: about 4.7% of the library has one in this group of screens.
SMILES,MrgX1 allo act,Cl transport mod,RGS4 act,MrgX1 antag,MrgX1 ag,RGS4 inh,KCC2 secondary,KCC2 bumet counter,KCC2 secondary2,HEK293 Tl flux,KCC2 ouabain,HEK293 Tl flux2
Cc1ccc(S(=O)(=O)CCN2C=CC(C(F)(F)F)=NCC2)cc1,i,0.43,i,i,i,i,x,x,x,x,x,x
CCOC(=O)C1CCN(c2cc3c(cc2NC(=O)c2ccccc2Cl)n(C)c(=O)n3C)CC1,i,x,i,i,i,i,x,x,x,x,x,x
O=C(NCCc1ccccc1)C(c1ccc(F)cc1)N(C(=O)c1csnn1)C1CC1 (configuration not stated),i,x,i,i,i,i,x,x,x,x,x,x
O=C(NCc1cccs1)c1ccc(CS(=O)(=O)c2ccc(Cl)cc2)o1,i,x,i,i,i,i,x,x,x,x,x,x
CCc1cc(=O)oc2cc(C)cc(OCC(=O)NC3CCN(Cc4ccccc4)CC3)c12,i,x,i,i,i,i,x,x,x,x,x,x
CCOc1ccc(-c2c(C(=O)N/N=C/c3ccc(Cl)cc3)nnn2-c2nonc2N)cc1,i,x,i,i,i,i,x,x,x,x,x,x
Brc1ccc(C2=Nn3c(nnc3-c3n[nH]c4c3CCC4)SC2)cc1,i,-0.64,i,i,i,i,x,x,x,x,x,x
O=C(CSCc1ccc(Cl)cc1)Nc1cc([N+](=O)[O-])ccc1O,i,-3.4*,i,i,i,i,0.0056,0.004,0.022*,0.0062*,0.014*,0.0083*
C=CCN(c1ccc(OC)cc1)S(=O)(=O)c1ccc(Cl)c(C(=O)OCC(=O)NC2CC2)c1,i,-3.8*,i,i,i,i,0.0093,0.0071,u,0.006,0.014*,0.0097
O=C(Nc1nnc(-c2ccc3c(c2)CCCC3)o1)C1CCCCC1,i,0.76,i,i,i,i,x,x,x,x,x,x
c1ccc2ncc(-n3cnnn3)cc2c1,i,3*,i,i,i,i,0.01,0.0066,0.036,0.0083,0.022,0.01
COC1=C/C(=C/c2c(N)n3nc(-c4ccc(C)cc4)sc3nc2=O)C=CC1=O,x,9.8*,x,x,x,x,0.0065,0.063*,u,0.083*,u,0.024*
Cc1c(N2C(=O)/C(=C\C3CC=CCC3)SC2=S)c(=O)n(-c2ccccc2)n1C (configuration not stated),i,-0.46,i,i,i,i,x,x,x,x,x,x
Nc1nonc1C(=O)NCCN=Cc1ccccc1O,i,-4.6*,i,i,i,i,u,u,0.032,0.0081,0.02,0.011
Cc1ccc(S(=O)(=O)NN2C(=O)/C(=C/c3cccs3)SC2=S)cc1,i,27*,i,i,i,i,0.0062,0.053*,0.05*,0.045*,0.051*,0.043*
Cc1cc2cc3c(cc2nc1SCc1ccc(C(=O)O)cc1)OCCO3,i,-4.2*,i,i,i,i,0.0076,0.098*,u,0.036*,0.035*,0.014*
CCOC(=O)Cc1csc(NC(=S)NC(=O)CC(C)C)n1,i,8.8*,i,i,i,i,u,0.04*,0.03,0.014*,0.036*,0.011*
COc1ccc(CCC(=O)Nc2ccc3c(c2)OCO3)cc1,i,x,i,i,i,i,x,x,x,x,x,x
COc1ccccc1-c1nc(C#N)c(N2CCC(Cc3ccccc3)CC2)o1,i,x,i,i,i,i,0.0092,0.006,u,0.0083,0.019*,0.011
O=C(O)CC(=O)NC12CC3CC(CC(C3)C1)C2,i,0.31,i,i,i,i,0.0092,0.0062,0.035,0.0079,0.022,u
CCOC(=O)C1CCCN(C(=O)c2ccc(Cl)c(S(=O)(=O)N3CCCCCC3)c2)C1 (configuration not stated),i,0.069,i,i,i,i,x,x,x,x,x,x
C[N+](C)(C)CC/C=C1/c2ccccc2CSc2ccccc21,i,-0.027,i,i,i,i,x,x,x,x,x,x
Cc1cc(/C=C2\SC(=S)NC2=O)c(C)n1-c1ccccc1,i,24*,i,i,i,i,0.011,0.047*,0.036,0.029*,u,0.013*
CC1(c2ccc(OCC#N)cc2)C=C(c2ccc(OCC#N)cc2)n2nc(C(F)(F)F)nc2N1 (configuration not stated),i,0.32,i,i,i,i,x,x,x,x,x,x
N#Cc1nc(Cc2cccc3ccccc23)oc1NCC1CCCO1 (configuration not stated),i,x,i,i,i,i,0.01,0.0064,u,0.0035,0.016*,0.011
CC(C)(C)c1cc(CP(=O)(c2ccccc2)c2ccccc2)cc(C(C)(C)C)c1O,i,x,i,i,i,i,x,x,x,x,x,x
CCOC(=O)c1ccc2c(c1)[nH]c(=S)n2CC,i,4*,i,i,i,i,0.0057,0.019*,0.033,0.013*,u,0.016*
Cc1ccc(OCc2n[nH]c(=S)n2C2CCCCC2)cc1,i,13*,i,i,i,i,u,0.043*,0.045*,0.026*,0.042*,0.03*
O=C(Nc1ccc(Cl)cc1Cl)NC1CCN(S(=O)(=O)c2ccc(F)cc2)CC1,i,x,i,i,i,i,x,x,x,x,x,x
CC(=O)Nc1ccc(NC(=O)CSc2ncc(C(=O)Nc3ccc(F)cc3)c(=O)n2C)cc1,i,x,i,i,i,i,x,x,x,x,x,x
